This is an account of results in ChEMBL document CHEMBL4616671, “Identification of N-Phenyl-7H-pyrrolo[2,3-d]pyrimidin-4-amine Derivatives as Novel, Potent, and Selective NF-κB Inducing Kinase (NIK) Inhibitors for the Treatment of Psoriasis” (J Med Chem, 2020).

pIC50: −log10 of the molar value. Activity calls are given as the source filed them. The calls are words filed in the database; no cut-off is given here.

The subject of data set [1] is J774. Briefly: Antiinflammatory activity in mouse J774 cells assessed as inhibition of LPS-induced NO production at 1 uM preincubated for 2 hrs followed by LPS stimulation and measured after 22 hrs by Griess reagent based assay relative to control. Format: functional. In a few lines:
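J774 macrophages seeded at 2*10^4 cells/mL, 24 h at 37 °C 5% CO₂; compound in DMSO at 1 µM, 3 replicate wells, 2 h pre-incubation, then LPS at 1 ug/mL final for 22 h. Supernatant nitrite read with Griess reagent at 540 nm against a sodium nitrite standard curve. Inhibition % = (model − compound)/(model − control) NO ×100; mean ± SD, three independent experiments.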
Background: Griess reagent forms a coloured azo dye with nitrite.

The test system of data set [2] is J774. As to the kind of experiment: Antiinflammatory activity in mouse J774 cells assessed as reduction in LPS-induced IL23 mRNA level by SYBR green dye-based quantitative PCR analysis. The format is functional, cell-based. In a few lines:
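LPS-stimulated J774 macrophages; mRNA quantified by qPCR using 4 µL cDNA plus 16 µL master mix per reaction. Mean ± SD of three biological replicates; significance by two-tailed Student's t-test against the model group.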

Data set [3] concerns the target Leucine-rich repeat serine/threonine-protein kinase 2 (Homo sapiens, UniProt Q5S007). Briefly: Inhibition of human LRRK2 using [RLGRDKYKTLRQIRQ] as substrate in presence of [gamma33P]ATP by hotspot assay.
In data set [4] the target is T1, Mitogen-activated protein kinase kinase kinase 14 (Homo sapiens, UniProt Q99558). As to the kind of experiment: Inhibition of NIK in human BEAS2B cells assessed as reduction in LPS-induced IL-6 level preincubated for 8 hrs followed by LPS stimulation and measured after 24 hrs by ELISA. The format is cell-based. In a few lines: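 BEAS-2B cells were grown in DMEM with 10% FBS, seeded at 5000 cells/well, and cultured 24 h at 37 °C in 5% CO2. Compounds were given at 7 concentrations from 10 μM to 0.014 μM (3 replicate wells), with dexamethasone as positive control. After 8 h, LPS (20 μg/mL solution) was added for 24 h. Supernatant IL-6 was read by human IL-6 ELISA; two biological replicates.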
Target sequence in this assay (Q99558 whole entry, looked up): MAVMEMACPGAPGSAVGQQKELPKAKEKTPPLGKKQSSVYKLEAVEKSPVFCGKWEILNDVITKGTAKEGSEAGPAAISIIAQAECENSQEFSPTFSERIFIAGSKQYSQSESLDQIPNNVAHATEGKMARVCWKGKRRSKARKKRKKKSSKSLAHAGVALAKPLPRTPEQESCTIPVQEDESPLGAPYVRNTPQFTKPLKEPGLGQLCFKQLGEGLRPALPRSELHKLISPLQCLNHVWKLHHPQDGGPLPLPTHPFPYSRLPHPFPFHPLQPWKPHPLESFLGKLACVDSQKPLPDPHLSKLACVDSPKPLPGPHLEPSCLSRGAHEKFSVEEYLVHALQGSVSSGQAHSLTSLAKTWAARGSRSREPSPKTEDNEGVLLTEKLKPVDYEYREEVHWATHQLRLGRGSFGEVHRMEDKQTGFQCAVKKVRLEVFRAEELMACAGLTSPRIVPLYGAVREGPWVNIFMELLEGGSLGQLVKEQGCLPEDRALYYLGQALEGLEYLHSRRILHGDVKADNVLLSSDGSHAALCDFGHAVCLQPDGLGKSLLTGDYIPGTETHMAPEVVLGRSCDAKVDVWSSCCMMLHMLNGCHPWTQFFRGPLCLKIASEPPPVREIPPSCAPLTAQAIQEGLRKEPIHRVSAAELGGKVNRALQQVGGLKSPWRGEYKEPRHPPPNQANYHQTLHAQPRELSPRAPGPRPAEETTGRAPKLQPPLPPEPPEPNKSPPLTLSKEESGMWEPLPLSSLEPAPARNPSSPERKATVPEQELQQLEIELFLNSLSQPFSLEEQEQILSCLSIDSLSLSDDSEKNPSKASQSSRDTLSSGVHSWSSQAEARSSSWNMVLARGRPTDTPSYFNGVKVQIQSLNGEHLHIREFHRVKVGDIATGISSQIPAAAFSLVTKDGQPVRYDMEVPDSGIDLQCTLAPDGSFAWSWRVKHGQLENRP

Data set [5] concerns the target T2, Tyrosine-protein kinase JAK3 (Homo sapiens, UniProt P52333).
T2 sequence (P52333 whole entry): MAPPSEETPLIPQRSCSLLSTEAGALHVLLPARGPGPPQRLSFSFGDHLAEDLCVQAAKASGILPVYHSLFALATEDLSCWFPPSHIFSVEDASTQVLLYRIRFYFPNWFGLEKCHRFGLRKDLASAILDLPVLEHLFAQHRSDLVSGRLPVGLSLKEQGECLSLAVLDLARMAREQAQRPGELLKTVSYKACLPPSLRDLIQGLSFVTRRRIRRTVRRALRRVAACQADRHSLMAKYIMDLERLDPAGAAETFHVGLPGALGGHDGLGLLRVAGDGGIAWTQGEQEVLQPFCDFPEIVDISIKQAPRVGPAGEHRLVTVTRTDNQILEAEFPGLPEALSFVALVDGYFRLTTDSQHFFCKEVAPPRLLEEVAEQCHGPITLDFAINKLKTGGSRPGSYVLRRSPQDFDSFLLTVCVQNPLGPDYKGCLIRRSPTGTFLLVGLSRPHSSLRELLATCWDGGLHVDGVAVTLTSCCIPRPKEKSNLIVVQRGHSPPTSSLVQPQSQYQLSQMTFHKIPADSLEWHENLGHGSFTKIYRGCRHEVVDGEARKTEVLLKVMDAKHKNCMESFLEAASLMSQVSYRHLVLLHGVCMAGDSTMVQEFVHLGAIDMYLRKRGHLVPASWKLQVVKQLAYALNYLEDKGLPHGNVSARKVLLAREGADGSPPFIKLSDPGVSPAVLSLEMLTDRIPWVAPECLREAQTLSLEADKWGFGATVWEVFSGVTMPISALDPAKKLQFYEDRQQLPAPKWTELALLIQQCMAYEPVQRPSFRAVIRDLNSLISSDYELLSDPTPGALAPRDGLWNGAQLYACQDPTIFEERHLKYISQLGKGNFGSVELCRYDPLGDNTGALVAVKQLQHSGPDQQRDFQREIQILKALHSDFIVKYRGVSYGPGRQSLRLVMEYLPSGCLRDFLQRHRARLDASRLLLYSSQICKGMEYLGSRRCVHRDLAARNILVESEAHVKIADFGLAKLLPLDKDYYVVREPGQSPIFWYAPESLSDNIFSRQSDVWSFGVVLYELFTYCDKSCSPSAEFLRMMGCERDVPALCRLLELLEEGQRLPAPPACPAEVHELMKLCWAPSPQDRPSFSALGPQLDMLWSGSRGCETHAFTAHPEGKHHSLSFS
Briefly: Inhibition of human JAK3 using [GGEEEEYFELVKKKK] as substrate in presence of [gamma33P]ATP by hotspot assay.

In data set [6] the target is T1, Mitogen-activated protein kinase kinase kinase 14. As to the kind of experiment: Inhibition of recombinant N-terminal GST-fused human NIK (319 to 947 residues) expressed in baculovirus expression system incubated for 120 mins in presence of ATP by ADP-glo based luminescence assay. In a few lines:
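ADP-Glo luminescence assay with recombinant human MAP3K14. Buffer: Tris pH 7.5, 2 mM DTT, 2 mM MgCl₂, 100 µM Na₃VO₄, 0.02 mg/mL BSA, 5% DMSO; ATP 10 µM. Reaction 120 min at room temperature; ADP-Glo reagent 40 min, then detection reagent 40 min. Mean ± SD from two independent experiments.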
(In general: ADP-Glo first removes unused ATP, then detects ADP through luciferase.)
Target sequence in this assay (Q99558 whole entry): as the sequence (Q99558 whole entry, looked up) above

Data set [7] is described as follows: Volume of distribution in Sprague-Dawley rat at 1 mg/kg, iv administered as single bolus dose by LC-MS/MS analysis. Format: ADME, organism-based. Conditions: in vivo. In a few lines:
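SD rats, 3 per group. Single IV bolus at 1 mg/kg in DMSO:PEG200:saline 20:20:60 (0.2 mg/mL), or oral gavage at 10 mg/kg as suspension in 0.5% CMC-Na/0.2% Tween 80 (1 mg/mL). Plasma protein-precipitated with acetonitrile containing internal standards, then quantified by LC-MS/MS. Parameters derived by noncompartmental analysis. Mean ± SD.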

In data set [8] the target is NT-3 growth factor receptor (Homo sapiens, UniProt Q16288). As to the kind of experiment: Inhibition of human TRKC using poly[Glu:Tyr] (4:1) as substrate in presence of [gamma33P]ATP by hotspot assay.
Data set [9] relates to Mus musculus. As to the kind of experiment: Suppression of epidermal and dermal cell proliferation in C57 mouse model of IMQ-induced psoriasis assessed as reduction in Ki67 expression in back skin psoriatic lesions at 60 mg/kg, ig administered starting from day 3 post IMQ-challenge and measured 2 days post-last dose of IMQ by immunohistochemical analysis relative to control. The format is functional. Conditions: C57, topical. In a few lines:
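C57 mice given 5% imiquimod cream on back skin q.d. for seven days. Gavage q.d. at 60 or 120 mg/kg from day 3, n = 6 per group. Back-skin frozen sections (6 µm) stained for Ki67 by IHC. % Ki67+ of total cells quantified and normalized to IMQ-only model group. Two-tailed t-test, mean ± SD.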

Data set [10] addresses Activated CDC42 kinase 1 (Homo sapiens, UniProt Q07912). As to the kind of experiment: Inhibition of human ACK1 using [EAIYAAPFAKKK] as substrate in presence of [gamma33P]ATP by hotspot assay.
A short description of data set [11]: Initial plasma concentration in Sprague-Dawley rat at 1 mg/kg, iv administered as single bolus dose by LC-MS/MS analysis. Format: ADME, organism-based.

A word on the inhibition: it is the change of the read-out against control, counted positive when it falls. One may read the pIC50 as the IC50 on a negative log10 scale, so that one unit is a factor of ten. For orientation: Vd means the apparent volume that relates the amount in the body to the concentration in plasma or blood. A high value points to wide distribution into tissue. For orientation: inhibition in vivo means the relative decrease from the control value, in per cent.

NT-3 growth factor receptor, sequence (Q16288 whole entry): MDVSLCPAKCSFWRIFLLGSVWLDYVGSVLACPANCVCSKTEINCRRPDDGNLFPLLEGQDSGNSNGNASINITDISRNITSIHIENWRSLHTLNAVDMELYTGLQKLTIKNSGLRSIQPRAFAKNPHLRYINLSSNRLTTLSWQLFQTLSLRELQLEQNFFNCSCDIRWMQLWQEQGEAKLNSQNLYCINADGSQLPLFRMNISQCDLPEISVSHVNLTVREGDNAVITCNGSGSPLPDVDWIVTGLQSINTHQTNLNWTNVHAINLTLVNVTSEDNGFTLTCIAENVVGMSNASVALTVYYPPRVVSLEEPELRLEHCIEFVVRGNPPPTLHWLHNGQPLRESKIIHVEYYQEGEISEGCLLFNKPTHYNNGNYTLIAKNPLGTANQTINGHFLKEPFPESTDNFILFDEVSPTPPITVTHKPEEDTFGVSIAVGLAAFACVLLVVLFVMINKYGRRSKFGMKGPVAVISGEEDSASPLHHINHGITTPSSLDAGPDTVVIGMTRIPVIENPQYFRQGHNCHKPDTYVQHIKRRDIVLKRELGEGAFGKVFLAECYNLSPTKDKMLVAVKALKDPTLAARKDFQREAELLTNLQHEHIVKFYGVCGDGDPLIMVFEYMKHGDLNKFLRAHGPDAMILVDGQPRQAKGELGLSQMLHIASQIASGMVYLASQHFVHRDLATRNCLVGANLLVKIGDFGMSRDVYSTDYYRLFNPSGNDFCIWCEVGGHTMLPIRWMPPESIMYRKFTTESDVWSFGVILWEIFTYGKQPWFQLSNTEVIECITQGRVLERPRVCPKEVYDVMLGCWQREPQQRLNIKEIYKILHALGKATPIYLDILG
Leucine-rich repeat serine/threonine-protein kinase 2, sequence (Q5S007 whole entry): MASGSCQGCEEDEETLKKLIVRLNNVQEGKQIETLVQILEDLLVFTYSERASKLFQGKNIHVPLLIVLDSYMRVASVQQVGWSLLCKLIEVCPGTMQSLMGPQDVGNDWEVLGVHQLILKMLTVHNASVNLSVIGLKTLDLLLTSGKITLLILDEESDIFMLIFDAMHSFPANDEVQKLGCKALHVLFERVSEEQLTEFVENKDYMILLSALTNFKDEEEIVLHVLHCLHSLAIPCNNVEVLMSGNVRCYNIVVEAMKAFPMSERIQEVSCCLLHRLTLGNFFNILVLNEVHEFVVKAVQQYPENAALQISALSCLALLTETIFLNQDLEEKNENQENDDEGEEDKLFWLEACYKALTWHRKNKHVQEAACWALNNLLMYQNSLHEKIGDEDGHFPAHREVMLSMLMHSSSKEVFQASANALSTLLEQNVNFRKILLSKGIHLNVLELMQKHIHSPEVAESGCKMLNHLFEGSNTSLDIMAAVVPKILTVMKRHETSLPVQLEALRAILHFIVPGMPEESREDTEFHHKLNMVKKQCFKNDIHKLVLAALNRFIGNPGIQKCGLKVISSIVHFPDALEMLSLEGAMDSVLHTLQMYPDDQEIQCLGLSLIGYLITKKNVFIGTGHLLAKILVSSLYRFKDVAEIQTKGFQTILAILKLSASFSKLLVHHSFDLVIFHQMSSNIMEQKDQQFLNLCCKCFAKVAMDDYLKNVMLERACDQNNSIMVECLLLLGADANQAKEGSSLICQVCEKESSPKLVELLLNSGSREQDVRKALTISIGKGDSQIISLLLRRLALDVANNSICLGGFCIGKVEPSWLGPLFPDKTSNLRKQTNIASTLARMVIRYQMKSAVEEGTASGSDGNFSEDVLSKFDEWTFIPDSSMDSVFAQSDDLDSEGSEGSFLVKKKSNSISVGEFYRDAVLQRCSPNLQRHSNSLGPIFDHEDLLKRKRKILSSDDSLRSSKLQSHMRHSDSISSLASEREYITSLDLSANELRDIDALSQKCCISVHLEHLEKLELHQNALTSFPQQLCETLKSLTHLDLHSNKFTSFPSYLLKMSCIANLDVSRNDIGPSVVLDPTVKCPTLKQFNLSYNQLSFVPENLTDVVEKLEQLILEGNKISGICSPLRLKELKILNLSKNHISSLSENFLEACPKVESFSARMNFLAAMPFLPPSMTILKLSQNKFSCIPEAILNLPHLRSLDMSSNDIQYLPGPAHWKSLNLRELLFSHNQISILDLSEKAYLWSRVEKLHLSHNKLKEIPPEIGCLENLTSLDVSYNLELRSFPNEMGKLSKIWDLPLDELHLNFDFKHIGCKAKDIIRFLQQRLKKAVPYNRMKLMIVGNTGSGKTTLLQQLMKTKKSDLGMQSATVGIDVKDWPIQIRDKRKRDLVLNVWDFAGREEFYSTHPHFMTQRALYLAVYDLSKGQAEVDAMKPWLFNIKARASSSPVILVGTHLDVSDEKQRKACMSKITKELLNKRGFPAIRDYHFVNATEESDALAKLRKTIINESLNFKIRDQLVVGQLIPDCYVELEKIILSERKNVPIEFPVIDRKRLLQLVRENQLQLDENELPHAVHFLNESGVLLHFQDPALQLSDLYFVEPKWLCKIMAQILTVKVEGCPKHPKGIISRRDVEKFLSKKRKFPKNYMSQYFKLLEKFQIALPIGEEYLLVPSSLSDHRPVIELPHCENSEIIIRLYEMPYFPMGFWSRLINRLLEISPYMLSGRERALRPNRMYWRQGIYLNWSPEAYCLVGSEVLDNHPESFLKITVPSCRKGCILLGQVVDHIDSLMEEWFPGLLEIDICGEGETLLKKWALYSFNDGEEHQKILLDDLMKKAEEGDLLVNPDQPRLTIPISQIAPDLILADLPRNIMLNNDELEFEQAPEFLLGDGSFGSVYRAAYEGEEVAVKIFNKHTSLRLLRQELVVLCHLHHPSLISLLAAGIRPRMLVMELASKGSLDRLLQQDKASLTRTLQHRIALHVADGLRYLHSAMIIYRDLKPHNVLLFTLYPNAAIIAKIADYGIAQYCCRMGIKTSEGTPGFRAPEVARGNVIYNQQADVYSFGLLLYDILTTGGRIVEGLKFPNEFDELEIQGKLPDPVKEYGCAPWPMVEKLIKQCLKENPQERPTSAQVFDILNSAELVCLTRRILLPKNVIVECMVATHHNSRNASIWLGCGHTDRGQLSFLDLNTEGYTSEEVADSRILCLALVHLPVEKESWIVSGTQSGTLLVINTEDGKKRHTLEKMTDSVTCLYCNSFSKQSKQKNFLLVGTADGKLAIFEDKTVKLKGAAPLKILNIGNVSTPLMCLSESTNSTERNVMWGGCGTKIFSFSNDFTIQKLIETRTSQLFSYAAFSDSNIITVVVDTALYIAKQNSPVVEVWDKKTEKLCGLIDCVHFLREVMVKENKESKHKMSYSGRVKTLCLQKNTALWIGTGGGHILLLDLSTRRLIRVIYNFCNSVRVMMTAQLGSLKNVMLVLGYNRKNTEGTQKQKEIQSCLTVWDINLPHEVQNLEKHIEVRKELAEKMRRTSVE

In the case of `CC(O)(C#Cc1ccc(N2CCOCC2)c(Nc2ncnc3[nH]ccc23)c1)c1nccs1` (racemic), the inhibition at 1 µM in data set [1] turned out to be 86.3%. Besides, in [2], the outcome was Active. The negative-log IC50 (pIC50) in data set [3] was 7.02; in data set [5] it was 6.05; in data set [6], 8.01; in data set [8], 7.30; in data set [10] it was 6.72. Also, the inhibition entry in data set [4] is “Dose-dependent effect”. The compound also yielded a Vd in data set [7] of 2.73 L/kg. Besides, the inhibition in vivo at 60 mg/kg in [9] is 55%. In addition, the C0 in data set [11] turned out to be 377 ng/mL.
